We go through 35 compounds from PubChem BioAssay AID588826 (Broad Institute, 2011).

A word on the IC50: it is the concentration that inhibits the measured activity by half.

Structures are written as SMILES. “And” between values parts separate entries of the source, which are not always exact repeats. Equal values may be shown once. The source made the active and inactive calls.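 How the source made its calls: active means compounds cutting cell viability whose fitted half-maximal concentration is at most twice the top tested dose; inconclusive means flat loss between 30% and 70%, or poor curve fit; inactive means opposite effect, flat within 30%, or weaker potency.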

System in one assay: not listed separately
The assay is described as follows: cytotoxicity in ldlA[mSR-BI] CHO cells, dose response, cytotoxicity control for SR-BI HDL uptake inhibitor project, cell-based, CellTiter-Glo luminescence, 24 h, dry powder, set 3 (AID 588826). The settings on record: ldlA[mSR-BI] CHO cells viability, CellTiter-Glo ATP, 24 h; at 11 µM (top of the series). Summed up: (§1)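 Assay system: ldlA[mSR-BI] cells; Buffer or medium: Ham's F12 growth medium with 10% FCS; Signal: ATP luminescence, CellTiter-Glo; Times: 24 h compound exposure at 37 °C, read 10 min after reagent; Read-out basis: cell viability IC50.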
A general note: Cellular ATP, detected with luciferase, serves as a proxy for viable cell number.
With `CC(C)NC(=O)Nc1cccc2c1O[C@H](CN(C)Cc1ccc(Cl)c(Cl)c1)[C@@H](C)CN([C@@H](C)CO)C2=O`, the activity change, negative = cytotoxicity was 6.58% (inactive).

The assay is the same for the next values; noted with them: ldlA[mSR-BI] CHO cells viability, CellTiter-Glo ATP, 24 h; at 30 µM (top of the series).
Consider `C[C@@H]1CN([C@@H](C)CO)C(=O)Cc2cc(NC(=O)Nc3ccc(C(F)(F)F)cc3)ccc2O[C@@H]1CN(C)S(=O)(=O)c1ccc(Cl)cc1`, for which the activity change, negative = cytotoxicity is -40.4% (inactive).

Still in this assay, the particulars now being: ldlA[mSR-BI] CHO cells viability, CellTiter-Glo ATP, 24 h; at 35 µM (top of the series).
For `COc1cc(OC)cc(C(=O)Nc2nc(-c3ccc4c(c3)CCN4C(=O)CN(C)C)cs2)c1`, the activity change, negative = cytotoxicity was -10.2% (inactive).

Take `CC(=O)N1CCc2cc(-c3nc(NC(=O)c4cccc(OC(F)(F)F)c4)sc3C)ccc21`: the activity change, negative = cytotoxicity is 1.36% (inactive). Same read-out and setting: with `O=C(CN(C(=O)Cn1nnc(-c2ccc3c(c2)OCO3)n1)C1CCCCC1)NC1CCCC1` the figure was -3.34% (inactive); with `COc1ccc(-c2nnn(CC(=O)N(C3CCCCC3)C(C)C(=O)NC3CCCC3)n2)cc1OC` (stereo not given), 37.1% (inactive); with `CCNC(=O)N1CCc2cc(-c3csc(NC(=O)c4cc(OC)cc(OC)c4)n3)ccc21`, -8.64% (inactive).

Regarding `CC1CCC/C=C/C2CC(O)CC2C(O)/C=C\C(=O)O1` (stereo not given), the activity change, negative = cytotoxicity is -9.81% (inactive). Consider `COc1ccc(-c2nnn(CC(=O)N(CC3CCCCC3)C(C)C(=O)NC3CCCC3)n2)cc1OC` (stereo not given), for which the activity change, negative = cytotoxicity is 3.32% (inactive). Still for that read-out and setting: with `CC(C)(Sc1cc(C(C)(C)C)c(O)c(C(C)(C)C)c1)Sc1cc(C(C)(C)C)c(O)c(C(C)(C)C)c1` the figure was -1.63% (inactive). For `COc1cc(OC)cc(C(=O)Nc2nc(-c3ccc4c(c3)CCN4C(=O)OC(C)(C)C)cs2)c1`, the activity change, negative = cytotoxicity was 5.45% (inactive). On the same count and under the same terms, with `CC(C(=O)NC1CCCC1)N(C(=O)Cn1nnc(-c2ccccc2)n1)C1CCCCC1` (stereo not given) the figure was 4.27% (inactive). On to `CCOC(=O)N1CCC(NC(=O)c2ccc3c(c2)N(Cc2ccc(F)cc2)CCS3)CC1`, for which the activity change, negative = cytotoxicity was -13.6% (inactive). On the same count and under the same terms, with `C[C@@H]1CN([C@H](C)CO)C(=O)c2cc(NC(=O)Cc3cn(C)c4ccccc34)ccc2O[C@H]1CN(C)S(=O)(=O)c1ccc(F)cc1` the figure was -4.67% (inactive); with `COc1ccc(-c2nnn(CC(=O)N(C3CCN(C)CC3)C(C)C(=O)NC3CCCC3)n2)cc1OC` (stereo not given), 9.25% (inactive). For `CCC(=O)N1CCc2cc(-c3csc(NC(=O)c4cccc(OC)c4)n3)ccc21`, the activity change, negative = cytotoxicity was 3.32% (inactive). On the same count and under the same terms, with `C[C@H](C(=O)NC1CCCC1)N(C(=O)Cn1nnc(-c2ccc3c(c2)OCO3)n1)C1CCCCC1` the figure was -10.6% (inactive); with `CCC(=O)N1CCc2cc(-c3csc(NC(=O)c4ccco4)n3)ccc21`, -2.4% (inactive); with `CCC(=O)N1CCc2cc(-c3csc(NC(=O)c4cccc(C#N)c4)n3)ccc21`, -0.356% (inactive). For the compound `CCC(=O)N1CC(C)(C)c2cc(-c3csc(NC(=O)c4cc(OC)cc(OC)c4)n3)ccc21`, the activity change, negative = cytotoxicity is -3.5% (inactive). Same read-out and setting: in the case of `COc1ccc(-c2cc(CC(=O)N(C3CCCCC3)C(C)C(=O)NC3CCCC3)no2)cc1OC` (stereo not given) it was 3.77% (inactive); in that of `COc1ccc(-c2nnn(CC(=O)N(C3CCCCC3)C(C(=O)NC3CCCC3)C(C)C)n2)cc1OC` (stereo not given), -15.8% (inactive); in that of `COCC(=O)N1CCc2cc(-c3csc(NC(=O)c4cc(OC)cc(OC)c4)n3)ccc21`, 4.05% (inactive). The same measure, in the same setting: in the case of `COc1ccc(-c2nnn(CC(=O)N(C3CCCC3)C(C)C(=O)NC3CCCC3)n2)cc1OC` (stereo not given) it was -0.791% (inactive); in that of `C[C@@H]1CN([C@H](C)CO)C(=O)c2cc(NC(=O)Cc3cn(C)c4ccccc34)ccc2O[C@H]1CN(C)S(=O)(=O)c1ccc(Cl)cc1`, 4.93% (inactive) and -3.5% (inactive) and 6.65% (inactive); in that of `CCC(=O)N1CCc2cc(-c3csc(NC(=O)c4ccc(F)c(OC)c4)n3)ccc21`, -12.3% (inactive).

For the compound `CCC(=O)N1CCc2cc(-c3csc(NC(=O)c4ccc5c(c4)OCO5)n3)ccc21`, the activity change, negative = cytotoxicity was 1.94% (inactive). Still for that read-out and setting: with `CCC(=O)N1CCc2cc(-c3csc(NC(=O)c4ccc(Cl)s4)n3)ccc21` the figure was -1.8% (inactive).

The same assay, now with this note: ldlA[mSR-BI] CHO cells viability, CellTiter-Glo ATP, 24 h; at 68 µM (top of the series).
Turning to `CCOc1ccc(NC(=O)CN2CCN(CC(=O)Nc3cc(OC)cc(OC)c3)CC2)cc1`, the activity change, negative = cytotoxicity is -0.275% (inactive).

The subject of another assay is ldlA[mSR-BI] CHO cells viability, CellTiter-Glo ATP, 24 h. Described as above.
Conditions: not given
The gist of the method:
as §1
On to `Cc1ccc2oc(-c3cccc(NC(=O)c4cc(-n5cnnc5)ccc4Cl)c3)nc2c1`, for which the 50% inhibitory concentration (IC50) is 39.9 µM. Still for that read-out and setting: in the case of `CCCCCCC1CCC/C1=N\NC(N)=S` (stereo not given) it was 4.46 µM. The same measure, in the same setting: with `COc1c(NC(=O)C(=O)c2ccc(OCCN3CCOCC3)c3ccccc23)cc(C(C)(C)C)cc1NS(C)(=O)=O` the figure was 17.8 µM. On the same count and under the same terms, with `C[C@H]1CN([C@@H](C)CO)C(=O)c2cccc(NC(=O)Nc3ccccc3)c2O[C@@H]1CN(C)Cc1ccc(Cl)c(Cl)c1` the figure was 16.1 µM; with `CCOc1ccccc1/C=C/c1onc(C)c1S(=O)(=O)N1CCC(C(=O)NC(C)(C)C)CC1`, 33.8 µM. Take `CC(C(=O)NC1CCCC1)N(C(=O)Cn1nnc(-c2ccc(Cl)cc2)n1)C1CCCCC1` (stereo not given): the 50% inhibitory concentration (IC50) was 53 µM.
